From article PMC4191588 (Journal of Medicinal Chemistry, 2014)

Assays:
[1] = molecular target: USP1/UAF1 (Homo sapiens, UniProt O94782); experiment: USP1/UAF1 quantitative high-throughput screening; format: biochemical
[2] = test system: H1299 cells; experiment: Colony formation assay in H1299 cells; format: cell-based, human; settings: for effect on cell survival (in words) / reduction of colony formation: H1299 cells, 5 μM, 7 days; for reduction of colony formation: relative to DMSO
[3] = Aqueous chemical stability; format: physicochemical; settings: aqueous solution at room temperature
[4] = test system: Caco-2; experiment: Caco-2 permeability; format: in vitro ADME
[5] = Preliminary in vivo PK studies
[6] = test system: Ub-PCNA in H1299 cells; experiment: Western blot of monoubiquitinated PCNA; format: cell-based, human; settings: 4 hr; for change in Ub-PCNA (in words): H1299 cells, 1, 5, and 25 µM; for lowest concentration at which an increase in Ub-PCNA was observed: H1299 cells
[7] = test system: Ca^2+ channel; experiment: CEREP LeadProfilingScreen2 radioligand binding; settings: 10 μM, duplicate
In short: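 Test compound run at 10 μM in a commercial lead-profiling panel of 80 GPCRs, ion channels and transporters.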

[8] = Mouse plasma stability; format: in vitro ADME
[9] = test system: small panel of DUBs; settings: cited from earlier work
[10] = test system: 451 kinases; settings: cited from earlier work

Chain of USP1/UAF1 (O94782 whole entry): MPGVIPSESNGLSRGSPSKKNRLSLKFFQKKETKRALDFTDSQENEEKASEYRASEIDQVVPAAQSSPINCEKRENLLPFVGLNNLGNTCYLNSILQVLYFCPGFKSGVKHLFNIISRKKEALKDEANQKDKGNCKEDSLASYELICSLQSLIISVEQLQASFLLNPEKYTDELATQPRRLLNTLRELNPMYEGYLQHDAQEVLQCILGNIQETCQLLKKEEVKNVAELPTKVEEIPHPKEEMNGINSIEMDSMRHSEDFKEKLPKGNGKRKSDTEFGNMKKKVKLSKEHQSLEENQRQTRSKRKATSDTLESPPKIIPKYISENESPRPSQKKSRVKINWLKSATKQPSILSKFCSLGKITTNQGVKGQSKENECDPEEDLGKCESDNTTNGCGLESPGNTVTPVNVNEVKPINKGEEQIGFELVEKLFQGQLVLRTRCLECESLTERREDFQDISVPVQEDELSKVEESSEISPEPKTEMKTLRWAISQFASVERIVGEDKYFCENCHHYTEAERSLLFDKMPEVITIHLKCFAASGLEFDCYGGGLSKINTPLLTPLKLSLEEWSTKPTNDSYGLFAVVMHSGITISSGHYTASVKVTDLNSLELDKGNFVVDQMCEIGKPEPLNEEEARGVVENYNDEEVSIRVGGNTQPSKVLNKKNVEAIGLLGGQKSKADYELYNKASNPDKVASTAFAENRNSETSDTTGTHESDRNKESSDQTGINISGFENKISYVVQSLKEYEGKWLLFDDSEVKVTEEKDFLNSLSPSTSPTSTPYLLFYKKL
Chain of USP1/UAF1 (Q8TAF3 whole entry partner): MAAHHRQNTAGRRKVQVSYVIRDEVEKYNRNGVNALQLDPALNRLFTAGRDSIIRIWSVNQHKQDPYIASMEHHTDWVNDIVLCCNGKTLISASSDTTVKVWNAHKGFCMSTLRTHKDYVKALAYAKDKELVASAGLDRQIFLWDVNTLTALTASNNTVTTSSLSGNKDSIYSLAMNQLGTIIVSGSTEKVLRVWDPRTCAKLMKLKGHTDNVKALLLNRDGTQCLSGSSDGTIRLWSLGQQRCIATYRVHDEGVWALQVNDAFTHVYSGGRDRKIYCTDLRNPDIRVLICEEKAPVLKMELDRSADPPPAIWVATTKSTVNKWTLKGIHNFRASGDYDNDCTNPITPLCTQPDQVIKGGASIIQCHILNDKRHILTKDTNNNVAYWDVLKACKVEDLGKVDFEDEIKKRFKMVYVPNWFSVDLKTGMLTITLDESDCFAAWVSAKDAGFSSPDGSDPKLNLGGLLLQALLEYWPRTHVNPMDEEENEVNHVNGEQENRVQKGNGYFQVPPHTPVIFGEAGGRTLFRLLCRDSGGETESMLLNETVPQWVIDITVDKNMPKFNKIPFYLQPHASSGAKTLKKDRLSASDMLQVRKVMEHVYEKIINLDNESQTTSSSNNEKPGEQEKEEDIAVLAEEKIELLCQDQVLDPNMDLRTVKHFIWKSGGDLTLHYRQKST

FC(F)(F)c1ccc(-c2nc(NCc3ccc(-c4cccnc4)cc3)c3ccccc3n2)cc1 [Compound 23]
activity toward USP1/UAF1 (in words) [1]: inactivity

Cc1cnc(-c2ccccc2C2COC2)nc1NCc1ccc(-n2ccnn2)cc1 [Compound 77, N-(4-(1H-1,2,3-Triazol-1-yl)benzyl)-5-methyl-2-(2-(oxetan-3-yl)phenyl)pyrimidin-4-amine]
effect on cell survival (in words) [2]: no effect
EC50 ([2]; Homo sapiens, NCI-H1299, read-out: EC50 cell survival (colony formation)): > 25 µM
activity toward USP1/UAF1 (in words) [1]: lost all activity

FC(F)(F)c1cccc(-c2nc(NCc3ccc(-c4cccnc4)cc3)c3ccccc3n2)c1 [Compound 22]
activity toward USP1/UAF1 (in words) [1]: inactivity

Cc1cnc(-c2ccccc2C(C)C)nc1NCc1ccc(-n2ccnc2)cc1 [Compound 69, N-(4-(1H-Imidazol-1-yl)benzyl)-2-(2-isopropylphenyl)-5-methylpyrimidin-4-amine]
reduction of colony formation [2]: greater than 70%

COc1cnc(-c2ccccc2C(C)C)nc1NCc1ccc(-c2cccnc2)cc1 [Compound 49, 2-(2-Isopropylphenyl)-5-methoxy-N-(4-(pyridin-3-yl)benzyl)pyrimidin-4-amine]
reduction of colony formation [2]: greater than 70%

Cc1cnc(-c2ccccc2C(C)C)nc1NCc1ccc(-n2ccnn2)cc1 [Compound 70, N-(4-(1H-1,2,3-Triazol-1-yl)benzyl)-5-methyl-2-(2-isopropylphenyl)pyrimidin-4-amine]
stability in PBS buffer, assay buffer, pH 2, pH 9 (in words) [3]: stable
Caco-2 (A→B) Papp [4]: 22.98 10^–6 cm/s
clearance [5]: > 70 mL/min/kg
change in Ub-PCNA (in words) [6]: dose-dependent increase in Ub-PCNA
lowest concentration at which an increase in Ub-PCNA was observed [6]: 1 µM
inhibition of Ca^2+ channel [7]: > 50%
stability in mouse plasma (in words) [8]: stable
reduction of colony formation [2]: greater than 70%

FC(F)(F)c1ccccc1-c1nc(NCc2cccs2)c2ccccc2n1 [Compound 1, N-(Thiophen-2-ylmethyl)-2-(2-(trifluoromethyl)phenyl)quinazolin-4-amine]
activity against a small panel of DUBs [9]: no significant activity
change in Ub-PCNA (in words) [6]: dose-dependent increase in Ub-PCNA
effect on cell survival (in words) [2]: minimal
appreciable inhibition among 451 kinases [10]: only one of 451 kinases

Cc1cnc(-c2ccccc2C2COC2)nc1NCc1ccc(-c2cccnc2)cc1 [Compound 72, 5-methyl-2-(2-(oxetan-3-yl)phenyl)-N-(4-(pyridin-3-yl)benzyl)pyrimidin-4-amine]
activity toward USP1/UAF1 (in words) [1]: lost all activity

CC(C)c1ccccc1-c1nc(NCc2ccc(-c3cccnc3)cc2)c2occc2n1 [Compound 48, 2-(2-Isopropylphenyl)-N-(4-(pyridin-3-yl)benzyl)furo[3,2-d]pyrimidin-4-amine]
reduction of colony formation [2]: greater than 70%

Cc1cnc(-c2ccccc2C(C)C)nc1NCC1CCN(c2cccnc2)CC1 [Compound 64, 2-(2-Isopropylphenyl)-5-methyl-N-((1-(pyridin-3-yl)piperidin-4-yl)methyl)pyrimidin-4-amine]
change in Ub-PCNA (in words) [6]: dose-dependent increase in Ub-PCNA
lowest concentration at which an increase in Ub-PCNA was observed [6]: 1 µM
reduction of colony formation [2]: greater than 70%

Cc1cnc(-c2ccccc2C(C)C)nc1NCC1CCN(C)CC1 [Compound 58]
activity toward USP1/UAF1 (in words) [1]: complete loss of activity
